Measured values published in ChEMBL document CHEMBL3124900, “Discovery and early clinical evaluation of BMS-605339, a potent and orally efficacious tripeptidic acylsulfonamide NS3 protease inhibitor for the treatment of hepatitis C virus infection” (J Med Chem, 2014).
Activity calls are given as the source filed them. The calls are words filed in the database; no cut-off is given here.

What was measured:
[1] = Apparent terminal half life in Sprague-Dawley rat at 5 mg/kg, iv by LC/MS/MS analysis; format: ADME, organism-based; design: dose 5 mg/kg, route intravenous; conditions: in vivo, read-out: betat1/2(app) (converted)
[2] = AUC in Sprague-Dawley rat at 15 mg/kg, po administered via gavage by LC/MS/MS analysis; format: ADME, organism-based; design: dose 15 mg/kg, route oral; conditions: plasma
[3] = Oral bioavailability in Sprague-Dawley rat at 15 mg/kg administered via gavage by LC/MS/MS analysis; format: ADME, organism-based; conditions: in vivo
[4] = Cytotoxicity against human HuH7 cells; format: cell-based; conditions: Huh-7 cells
Hepatitis C virus [5] = assay: Antiviral activity against Hepatitis C virus genotype 1b Con1 after 4 days by cell-based replicon assay; format: functional, organism-based, Hepacivirus hominis; conditions: isolate Con1, 96 h
[6] = Whole body plasma clearance in Sprague-Dawley rat at 5 mg/kg, iv by LC/MS/MS analysis; format: ADME, organism-based; design: dose 5 mg/kg, route intravenous
[7] = AUC in intraduodenally dosed Sprague-Dawley rat plasma measured over 4 hrs by LC/MS/MS analysis; format: ADME, organism-based; design: time < 4 hr, route intraduodenal; conditions: Sprague-Dawley, plasma
Summary of the method: (§1)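 Abbreviated rat screen: surgically prepared rats were dosed intraduodenally. Plasma was sampled over 4 h, and liver was collected at the 4 h end point. Plasma was precipitated with two volumes of ACN plus internal standard. Liver was weighed and homogenized in 2 volumes of 20% Hanks buffered salt solution/80% ACN. Both were quantified by LC/MS/MS.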

Liver = assay: Drug uptake in intraduodenally dosed Sprague-Dawley rat liver measured per gm of tissue over 4 hrs by LC/MS/MS analysis; format: ADME, organism-based; conditions: in vivo, other; summary of the method: as §1
[8] = Inhibition of Hepatitis C virus genotype 1a H77 recombinant NS3/4A protease expressed in Escherichia coli BL21 (DE3) cell using Ac-Asp-Glu-Asp(EDANS)-Glu-Glu-Abu[C(O)-O]-Ala-Ser-Lys(DABCYL)-NH2 as substrate by FRET assay; design: species or system Hepatitis C virus (isolate H77)
[9] = Drug uptake into Sprague-Dawley rat hepatocytes by silicone oil layer method; format: ADME, cell-based, Hepatocyte
Homo sapiens [10] = assay: Cardiovascular toxicity in Hepatitis C virus genotype 1 infected human assessed as PR-interval prolongation at 120 mg, po by electrocardiography; format: organism-based; conditions: in vivo
Homo sapiens [11] = assay: Cardiovascular toxicity in healthy human assessed as junctional rhythm disturbances at 120 mg, po by electrocardiography; format: organism-based; conditions: in vivo
Homo sapiens [12] = assay: Cardiovascular toxicity in healthy human assessed as PR-interval prolongation at 120 mg, po by electrocardiography; format: organism-based; conditions: in vivo
[13] = Drug uptake into human hepatocytes by silicone oil layer method; format: ADME, cell-based, Hepatocyte
[14] = Ratio of drug level in liver to plasma in Beagle dog at 14 mg/kg, po measured after 24 hrs by LC/MS/MS analysis; format: ADME, organism-based, Canis lupus familiaris; design: dose 14 mg/kg, route oral
Summary of the method: (§2)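 Single oral dose (dog 14 mg/kg, rat 15 mg/kg), with liver and plasma sampled 24 h post-dose. Plasma was precipitated with two volumes of ACN containing internal standard and centrifuged. Tissue was weighed and homogenized in 2 volumes of 20% Hanks buffer/80% ACN. LC/MS/MS used a C18 column at 60 °C, ammonium formate/formic acid water–methanol gradient, and SRM detection. LLQ was 5 nM. Ratio is liver over plasma level.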

Homo sapiens [15] = assay: Cardiovascular toxicity in healthy human assessed as mild bradycardia at 120 mg, po by electrocardiography; format: organism-based; conditions: in vivo
Cytochrome P450 3A4 = Cytochrome P450 3A4 (Homo sapiens, UniProt P08684); assay: Inhibition of CYP3A4 (unknown origin); format: ADME
[16] = Oral bioavailability in cynomolgus monkey at 3 mg/kg administered via gavage by LC/MS/MS analysis; format: ADME, organism-based, Macaca fascicularis; conditions: in vivo
[17] = Genotoxicity in micronucleus (unknown origin)
Salmonella typhimurium = assay: Mutagenicity in Salmonella typhimurium by Ames test; format: toxicity, organism-based; conditions: salmonella enterica subsp. enterica serovar typhimurium
Hepatitis C virus [18] = assay: Antiviral activity against Hepatitis C virus genotype 1 infected in human assessed as reduction in plasma viral load administered orally measured after 12 hrs; format: functional, organism-based; conditions: Hepacivirus hominis
Summary of the method: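 HCV genotype 1-infected subjects received single oral doses of 10, 60 or 120 mg. Plasma HCV RNA was followed, and mean log10 reduction in viral load was read 12 h after dosing.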

[19] = Half life in rat liver microsomes at 3 uM by LC/MS/MS analysis; format: ADME
Summary of the method: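 Pooled liver microsomes were run in triplicate per species. Each incubation held 3 μM test compound in 0.1 M potassium phosphate pH 7.4 at 37 °C, with 0.9 mg/mL microsomal protein, 0.033 mM MgCl2 and an NADPH-regenerating system. Proteins were precipitated with two volumes of ACN containing internal standard, and supernatants were analysed by LC/MS/MS.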

Homo sapiens [20] = assay: Cardiovascular toxicity in Hepatitis C virus genotype 1 infected human assessed as mild bradycardia at 120 mg, po by electrocardiography; format: organism-based; conditions: in vivo
Homo sapiens [21] = assay: Cardiovascular toxicity in Hepatitis C virus genotype 1 infected human assessed as junctional rhythm disturbances at 120 mg, po by electrocardiography; format: organism-based; conditions: in vivo
[22] = tested on: Bovine viral diarrhea virus 1; assay: Antiviral activity against Bovine viral diarrhea virus; format: functional, organism-based
[23] = tested on: Human immunodeficiency virus; assay: Antiviral activity against Human immunodeficiency virus; format: functional, organism-based
[24] = Oral bioavailability in Beagle dog by LC/MS/MS analysis; format: ADME, organism-based, Canis lupus familiaris; conditions: in vivo
[25] = tested on: Canine parainfluenza virus; assay: Antiviral activity against Canine parainfluenza virus; format: functional
[26] = Drug uptake into dog hepatocytes by silicone oil layer method; format: ADME, cell-based, Canis lupus familiaris, Hepatocyte
Hepatitis C virus [27] = assay: Antiviral activity against Hepatitis C virus genotype 1a H77 assessed as inhibition of HCV replicon-encoded Renilla luciferase reporter activity after 4 days by cell-based HCV replicon assay; format: functional, organism-based, Hepacivirus hominis; conditions: genotype 1a H77, 96 h
[28] = Binding affinity to P-glycoprotein (unknown origin); format: ADME; conditions: human
[29] = Ratio of drug level in liver to plasma in Sprague-Dawley rat at 15 mg/kg, po administered via gavage measured after 24 hrs by LC/MS/MS analysis; format: ADME, organism-based; design: dose 15 mg/kg, route oral; summary of the method: as §2
[30] = Tmax in po dosed human; format: ADME, organism-based; conditions: in vivo
[31] = Terminal half life in po dosed human; format: ADME, organism-based; conditions: in vivo, read-out: beta t1/2 (converted)

Chain of Cytochrome P450 3A4 (P08684 whole entry): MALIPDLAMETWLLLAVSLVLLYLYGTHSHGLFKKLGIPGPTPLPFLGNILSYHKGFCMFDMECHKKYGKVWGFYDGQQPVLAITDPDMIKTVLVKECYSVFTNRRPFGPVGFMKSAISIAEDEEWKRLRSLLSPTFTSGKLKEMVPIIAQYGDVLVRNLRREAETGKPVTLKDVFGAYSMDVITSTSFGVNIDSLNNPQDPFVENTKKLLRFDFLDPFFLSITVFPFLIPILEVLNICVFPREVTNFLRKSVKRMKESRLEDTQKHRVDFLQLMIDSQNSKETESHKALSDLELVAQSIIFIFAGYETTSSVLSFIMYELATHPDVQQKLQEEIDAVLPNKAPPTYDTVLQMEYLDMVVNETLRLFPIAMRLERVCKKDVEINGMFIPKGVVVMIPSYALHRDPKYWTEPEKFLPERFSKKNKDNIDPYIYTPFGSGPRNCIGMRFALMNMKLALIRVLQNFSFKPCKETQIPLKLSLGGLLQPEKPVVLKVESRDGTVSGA

C=C[C@@H]1C[C@]1(NC(=O)[C@@H]1C[C@@H](Oc2nccc3c(OC)cccc23)CN1C(=O)[C@@H](NC(=O)OC(C)(C)C)C(C)(C)C)C(=O)NS(=O)(=O)C1CC1
half-life [1]: 2.2 h
AUC [2]: 3.74 µM·h
bioavailability [3]: 9%
CC50 [4]: > 100000 nM
EC50 (Hepatitis C virus [5]): 25 nM
clearance [6]: 6 mL/min/kg
AUC at 4 h [7]: 2.36 µM·h
Drug uptake (Liver): 51260 ng
IC50 [8]: 1 nM

C=C[C@@H]1C[C@]1(NC(=O)[C@@H]1C[C@@H](Oc2nccc3cc(OC)ccc23)CN1C(=O)[C@@H](NC(=O)OC(C)(C)C)C(C)(C)C)C(=O)NS(=O)(=O)C1CC1
Km [9]: 1.4 µM
Activity (Homo sapiens [10]): Toxic
Activity (Homo sapiens [11]): Toxic
half-life [1]: 4.4 h
AUC [2]: 14.1 µM·h
Activity (Homo sapiens [12]): Toxic
bioavailability [3]: 18%
Km [13]: 1.4 µM
CC50 [4]: > 100000 nM
Kp at 24 h [14]: 75
Activity (Homo sapiens [15]): Toxic
IC50 (Cytochrome P450 3A4): 2000 nM
bioavailability [16]: < 1%
Activity [17]: Non-toxic
Activity (Salmonella typhimurium): Non-toxic
Activity (Hepatitis C virus [18]): Dose-dependent effect
half-life at 3 µM [19]: > 1 h
Activity (Homo sapiens [20]): Toxic
Activity (Homo sapiens [21]): Toxic
EC50 (Hepatitis C virus [5]): 2.8 nM
Activity [22]: inactive
Activity [23]: inactive
bioavailability [24]: 51%
Activity [25]: inactive
Km [26]: 1.4 µM
EC50 (Hepatitis C virus [27]): 8.3 nM
Activity [28]: Active
AUC at 4 h [7]: 10.4 µM·h
Kp at 24 h [29]: 136
Drug uptake (Liver): 64710 ng
Tmax [30]: 1.5 h
half-life [31]: 4 h

C=C[C@@H]1C[C@]1(NC(=O)[C@@H]1C[C@@H](Oc2nccc3c(Cl)cccc23)CN1C(=O)[C@@H](NC(=O)OC(C)(C)C)C(C)(C)C)C(=O)NS(=O)(=O)C1CC1
half-life [1]: 6.6 h
AUC [2]: 2.08 µM·h
bioavailability [3]: 6%
CC50 [4]: 38000 nM
EC50 (Hepatitis C virus [5]): 25 nM
clearance [6]: 7 mL/min/kg
AUC at 4 h [7]: 5.5 µM·h
Drug uptake (Liver): 36160 ng
IC50 [8]: 1 nM

C=C[C@@H]1C[C@]1(NC(=O)[C@@H]1C[C@@H](Oc2nccc3cc(OC)ccc23)CN1C(=O)[C@@H](NC(=O)OC(C)(C)C)C(C)C)C(=O)NS(=O)(=O)C1CC1
half-life [1]: 2.9 h
AUC [2]: 10.5 µM·h
bioavailability [3]: 28%
CC50 [4]: > 100000 nM
EC50 (Hepatitis C virus [5]): 33 nM
clearance [6]: 7.8 mL/min/kg
IC50 [8]: 2 nM

C=C[C@@H]1C[C@]1(NC(=O)[C@@H]1C[C@@H](Oc2ncc(OC)c3cc(OC)ccc23)CN1C(=O)[C@@H](NC(=O)OC(C)(C)C)C(C)(C)C)C(=O)NS(=O)(=O)C1CC1
half-life [1]: 3.1 h
AUC [2]: 0.194 µM·h
bioavailability [3]: 2%
CC50 [4]: 45000 nM
EC50 (Hepatitis C virus [5]): 2 nM
clearance [6]: 27 mL/min/kg
IC50 [8]: 1 nM

C=C[C@@H]1C[C@]1(NC(=O)[C@@H]1C[C@@H](Oc2nc(-c3ccccc3)cc3cc(OC)ccc23)CN1C(=O)[C@@H](NC(=O)OC(C)(C)C)C(C)(C)C)C(=O)NS(=O)(=O)C1CC1
CC50 [4]: 13000 nM
EC50 (Hepatitis C virus [5]): 4 nM
AUC at 4 h [7]: 1.11 µM·h
Drug uptake (Liver): 72910 ng
IC50 [8]: 1 nM
